Source: ChEMBL document CHEMBL3352213, “Development of dual targeting inhibitors against aggregations of amyloid-β and tau protein” (Eur J Med Chem, 2014)

Assays:
[1] = biological target: T1, Amyloid-beta precursor protein (Homo sapiens, UniProt P05067); assay: Inhibition of amyloid beta (1-42) aggregation (unknown origin) after 24 hrs by thioflavin T fluorescence method
[2] = biological target: T2, Microtubule-associated protein tau (Homo sapiens, UniProt P10636); assay: Inhibition of His-tagged human brain tau 3R MBD aggregation at 1 uM after 16 hrs by thioflavin T fluorescence method
T2 sequence (P10636 whole entry): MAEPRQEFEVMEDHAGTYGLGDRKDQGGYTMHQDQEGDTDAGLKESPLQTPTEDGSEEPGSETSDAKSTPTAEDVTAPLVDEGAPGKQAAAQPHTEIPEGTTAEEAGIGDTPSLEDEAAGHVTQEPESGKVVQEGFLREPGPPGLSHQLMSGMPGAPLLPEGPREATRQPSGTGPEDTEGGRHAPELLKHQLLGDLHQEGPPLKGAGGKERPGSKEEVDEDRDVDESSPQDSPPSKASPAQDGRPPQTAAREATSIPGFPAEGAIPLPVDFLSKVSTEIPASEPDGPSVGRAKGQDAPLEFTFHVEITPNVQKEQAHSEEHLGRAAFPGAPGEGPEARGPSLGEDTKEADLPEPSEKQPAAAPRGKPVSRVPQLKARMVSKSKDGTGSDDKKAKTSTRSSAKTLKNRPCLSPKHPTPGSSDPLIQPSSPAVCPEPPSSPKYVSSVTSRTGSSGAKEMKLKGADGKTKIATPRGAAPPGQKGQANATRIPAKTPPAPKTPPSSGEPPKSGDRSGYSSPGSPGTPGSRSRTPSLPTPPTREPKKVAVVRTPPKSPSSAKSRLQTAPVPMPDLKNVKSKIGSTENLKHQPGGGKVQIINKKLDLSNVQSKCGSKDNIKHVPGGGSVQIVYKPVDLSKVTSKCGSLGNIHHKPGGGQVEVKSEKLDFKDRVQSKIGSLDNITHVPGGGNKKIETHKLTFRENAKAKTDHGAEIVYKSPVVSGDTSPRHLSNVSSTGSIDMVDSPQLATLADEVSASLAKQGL
How it was run: (§1)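 His-tagged 3R MBD tau expressed in E. coli BL21(DE3), purified by Ni-chelate chromatography, dialysed against ammonium acetate and freeze-dried. Tau 10 μM plus heparin 10 μM in 50 mM Tris–HCl pH 7.6 with compound (0.1–10 μM, DMSO), incubated 37 °C 16 h in the dark. Background fluorescence read first, then 10 μM ThT added; ThT fluorescence at ex 440/em 486 nm.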

[3] = biological target: T1, Amyloid-beta precursor protein; assay: Inhibition of amyloid beta (1-42) aggregation (unknown origin) at 1 uM after 24 hrs by thioflavin T fluorescence method
[4] = biological target: T2, Microtubule-associated protein tau; assay: Inhibition of His-tagged human brain tau 3R MBD aggregation after 16 hrs by thioflavin T fluorescence method
[5] = biological target: T1, Amyloid-beta precursor protein; assay: Inhibition of amyloid beta (1-42) aggregation (unknown origin) at 10 uM after 24 hrs by thioflavin T fluorescence method
[6] = biological target: T2, Microtubule-associated protein tau; assay: Inhibition of His-tagged human brain tau 3R MBD aggregation at 10 uM after 16 hrs by thioflavin T fluorescence method; how it was run: as §1

T1 sequence (P05067 whole entry): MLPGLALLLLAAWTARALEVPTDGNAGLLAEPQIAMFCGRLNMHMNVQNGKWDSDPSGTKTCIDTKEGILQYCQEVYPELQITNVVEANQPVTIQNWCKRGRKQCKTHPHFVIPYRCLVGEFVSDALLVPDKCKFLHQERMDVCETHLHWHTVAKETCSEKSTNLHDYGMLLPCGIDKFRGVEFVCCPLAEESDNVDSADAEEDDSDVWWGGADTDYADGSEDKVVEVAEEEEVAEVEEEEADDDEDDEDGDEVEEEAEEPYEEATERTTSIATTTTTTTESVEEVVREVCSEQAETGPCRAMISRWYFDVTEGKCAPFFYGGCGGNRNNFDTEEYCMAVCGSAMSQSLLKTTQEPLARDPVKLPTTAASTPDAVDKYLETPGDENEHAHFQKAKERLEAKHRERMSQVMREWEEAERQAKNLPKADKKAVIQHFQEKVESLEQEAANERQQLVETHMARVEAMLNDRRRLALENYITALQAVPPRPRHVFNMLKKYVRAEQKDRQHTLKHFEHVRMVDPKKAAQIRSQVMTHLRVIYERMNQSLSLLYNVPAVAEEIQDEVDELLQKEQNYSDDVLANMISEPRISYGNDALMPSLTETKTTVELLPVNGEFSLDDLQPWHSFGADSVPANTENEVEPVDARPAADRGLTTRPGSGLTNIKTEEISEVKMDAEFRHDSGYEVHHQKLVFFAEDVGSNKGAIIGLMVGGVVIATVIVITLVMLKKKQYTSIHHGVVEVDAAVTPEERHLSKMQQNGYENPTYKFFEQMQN

Row | Structure (SMILES) | IC50 [1] [µM] | inhibition [2] [%] | inhibition [3] [%] | IC50 [4] [µM] | inhibition [5] [%] | inhibition [6] [%]
1 | CN(C)c1ccc2nc3ccc(=[N+](C)C)cc-3sc2c1 [METHYLENE BLUE CATION] | 0.55 | – | – | – | – | –
2 | COc1ccc(-c2cc3c(s2)c2sc(-c4ccc(C=O)s4)cc2n3C(C)(C)C)cc1 | 0.38 | 74 | 61 | 0.29 | – | –
3 | CNc1ccc2nc3ccc(N(C)C)cc3[s+]c2c1 | < 3 | – | – | < 3 | – | –
4 | CC(C)(C)n1c2cc(-c3ccc(N(c4ccccc4)c4ccccc4)cc3)sc2c2sc(-c3ccc(C=C(C#N)C#N)s3)cc21 | > 10 | – | – | > 10 | 16 | 18
5 | N#C/C(=C\c1ccc(-c2ccc(-c3ccc(N(c4ccccc4)c4ccccc4)cc3)s2)s1)C(N)=O | 1.5 | – | – | > 10 | – | 29
6 | COc1ccc(-c2ccc(-c3ccc(C=C(C#N)C#N)s3)s2)cc1 | < 1 | – | 78 | > 10 | – | 28
7 | N#C/C(=C\c1ccc(-c2ccc(-c3ccc(N(c4ccccc4)c4ccccc4)cc3)c3nsnc23)s1)C(N)=O | > 10 | – | – | > 10 | 46 | 24
8 | CN1C(=O)C(=Cc2ccc(-c3ccc(-c4ccc(N(c5ccccc5)c5ccccc5)cc4)s3)s2)C(=O)N(C)C1=O | > 10 | – | – | > 10 | 18 | 7
9 | N#CC(C#N)=Cc1ccc(-c2ccc(-c3ccc(N(c4ccccc4)c4ccccc4)cc3)c3nsnc23)s1 | > 10 | – | – | > 10 | 30 | 15
10 | O=c1c(O)c(-c2ccc(O)c(O)c2)oc2c(O)c(O)cc(O)c12 [GOSSYPETIN] | < 3 | – | – | < 3 | – | –
11 | N#C/C(=C\c1ccc(-c2ccc(-c3ccc(N(c4ccccc4)c4ccccc4)cc3)s2)s1)C(=O)O | < 0.41 | – | 82 | 1.7 | – | –
12 | O=Cc1ccc(-c2ccc(-c3ccc4[nH]ccc4c3)s2)s1 | > 10 | – | – | 1.6 | 46 | –
13 | COc1ccc(-c2cc3c(s2)c2sc(-c4ccc(/C=C(\C#N)C(N)=O)s4)cc2n3C(C)(C)C)cc1 | 0.55 | – | – | 0.3 | – | –
14 | O=C1NC(=O)C(=Cc2ccc(-c3ccc(-c4ccc(N(c5ccccc5)c5ccccc5)cc4)s3)s2)C(=O)N1 | > 10 | – | – | > 10 | 0 | 12
15 | O=Cc1ccc(-c2ccc(-c3ccc(N(c4ccccc4)c4ccccc4)cc3)s2)s1 | 7.1 | – | – | > 10 | – | 12
16 | CC(C)(C)n1c2cc(-c3ccc(N(c4ccccc4)c4ccccc4)cc3)sc2c2sc(-c3ccc(/C=C(\C#N)C(N)=O)s3)cc21 | > 10 | – | – | > 10 | 36 | 33
17 | COc1ccc(-c2cc3c(s2)c2sc(-c4ccc(C=C(C#N)C#N)s4)cc2n3C(C)(C)C)cc1 | > 10 | – | – | > 10 | 18 | 27
18 | N#CC(C#N)=Cc1ccc(-c2ccc(-c3ccc(N(c4ccccc4)c4ccccc4)cc3)s2)s1 | > 10 | – | – | > 10 | 43 | 14
19 | CC(C)(C)n1c2cc(-c3ccc(N(c4ccccc4)c4ccccc4)cc3)sc2c2sc(-c3ccc(C=O)s3)cc21 | > 10 | – | – | > 10 | 36 | 15
20 | CN(C)c1ccc2nc3ccc(N)cc3[s+]c2c1 | < 3 | – | – | < 3 | – | –
21 | COc1ccc(-c2ccc(-c3ccc(C=O)s3)s2)cc1 | > 10 | – | – | > 10 | 0 | 18
22 | O=Cc1ccc(-c2ccc(-c3ccc(N(c4ccccc4)c4ccccc4)cc3)c3nsnc23)s1 | > 10 | – | – | > 10 | 44 | 11
